Experimental data: ChEMBL document CHEMBL1909617, “Bioactive dammarane-type saponins from Operculina turpethum” (J Nat Prod, 2011)

Columns and labels:
[1] = Cytotoxicity against human embryo L02 cells assessed as cell viability after 48 hrs by MTT assay; type: cell-based; conditions: read-out: MTD
Outline: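 Human embryo liver L-02 cells in RPMI-1640 with 10% heat-inactivated FBS, penicillin, streptomycin and L-glutamine, seeded at 2 × 10^4 cell/mL and grown 24 h at 37 C, 5% CO2. Medium replaced by serial dilutions of compound (from 1 mg/mL DMSO stock), 48 h exposure. MTT added for 4 h, formazan dissolved in DMSO, OD 570 nm. Viability = OD(compound)/OD(control) × 100; maximum nontoxic concentration derived.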

[2] = Cytoprotective activity in human embryo L02 cells assessed as inhibition of D-galactosamine-induced cytotoxicity at 12.5 ug/ml treated for 1 hr prior to D-galactosamine challenge measured after 48 hrs by MTT assay relative to control; type: functional
Outline: (§1)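 L-02 human embryo liver cells in RPMI-1640 with 10% heat-inactivated FBS, penicillin, streptomycin, L-glutamine; seeded 2 × 10^4 cells/mL, grown 24 h at 37 °C, 5% CO2. Fresh medium with compound (diluted from 1 mg/mL DMSO stock) for 1 h, then 5 mM D-GalN for 48 h. MTT read at 570 nm; inhibition (%) = (OD compound − OD GalN control)/(OD blank − OD control) × 100; n = 3, mean ± SD.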

[3] = Cytoprotective activity in human embryo L02 cells assessed as inhibition of D-galactosamine-induced cytotoxicity at 6.25 ug/ml treated for 1 hr prior to D-galactosamine challenge measured after 48 hrs by MTT assay relative to control; type: functional; outline: as §1
[4] = Cytoprotective activity in human embryo L02 cells assessed as inhibition of D-galactosamine-induced cytotoxicity at 3.13 ug/ml treated for 1 hr prior to D-galactosamine challenge measured after 48 hrs by MTT assay relative to control; type: functional; outline: as §1
[5] = Cytoprotective activity in human embryo L02 cells assessed as inhibition of D-galactosamine-induced cytotoxicity at 1.56 ug/ml treated for 1 hr prior to D-galactosamine challenge measured after 48 hrs by MTT assay relative to control; type: functional; outline: as §1

CC(C)[C@]1(CO)CC[C@@](C)([C@H]2[C@H](O)C[C@]3(C)[C@@H]2CC[C@@H]2[C@@]4(C)CC[C@H](O[C@@H]5O[C@H](CO)[C@@H](O)[C@H](O)[C@H]5O[C@@H]5O[C@H](CO)[C@@H](O)[C@H](O)[C@H]5O)C(C)(C)[C@@H]4CC[C@]23C)O1 [OPERCULINOSIDE A]
MNTC at 48 h [1]: 12.5 µg/mL
inhibition at 12.5 µg/mL [2]: 46.7%
inhibition at 6.25 µg/mL [3]: -14.7%
inhibition at 3.13 µg/mL [4]: -22.8%

CC(C)[C@]1(CO[C@@H]2O[C@H](CO)[C@@H](O)[C@H](O)[C@H]2O)CC[C@@](C)([C@H]2[C@H](O)C[C@]3(C)[C@@H]2CC[C@@H]2[C@@]4(C)CC[C@H](O[C@@H]5O[C@H](CO)[C@@H](O)[C@H](O)[C@H]5O[C@@H]5O[C@H](CO)[C@@H](O)[C@H](O)[C@H]5O)C(C)(C)[C@@H]4CC[C@]23C)O1 [OPERCULINOSIDE B]
MNTC at 48 h [1]: 100 µg/mL
inhibition at 12.5 µg/mL [2]: -6.9%
inhibition at 6.25 µg/mL [3]: 10.4%
inhibition at 3.13 µg/mL [4]: 3.5%

CC(C)(O)[C@@H]1CC[C@@](C)([C@H]2[C@H](O)C[C@]3(C)[C@@H]2CC[C@@H]2[C@@]4(C)CC[C@H](O[C@@H]5O[C@H](CO)[C@@H](O)[C@H](O)[C@H]5O[C@@H]5O[C@H](CO)[C@@H](O)[C@H](O)[C@H]5O)C(C)(C)[C@@H]4CC[C@]23C)O1 [OPERCULINOSIDE C]
MNTC at 48 h [1]: 50 µg/mL
inhibition at 12.5 µg/mL [2]: 44.1%
inhibition at 6.25 µg/mL [3]: 69.5%
inhibition at 3.13 µg/mL [4]: 16.7%

CC(C)(O[C@@H]1O[C@H](CO)[C@@H](O)[C@H](O)[C@H]1O)[C@@H]1CC[C@@](C)([C@H]2[C@H](O)C[C@]3(C)[C@@H]2CC[C@@H]2[C@@]4(C)CC[C@H](O[C@@H]5O[C@H](CO)[C@@H](O)[C@H](O)[C@H]5O[C@@H]5O[C@H](CO)[C@@H](O)[C@H](O)[C@H]5O)C(C)(C)[C@@H]4CC[C@]23C)O1 [OPERCULINOSIDE D]
MNTC at 48 h [1]: 100 µg/mL
inhibition at 12.5 µg/mL [2]: 22.2%
inhibition at 6.25 µg/mL [3]: 6.3%
inhibition at 3.13 µg/mL [4]: 5.5%

COc1cc(C2Oc3cc([C@H]4Oc5cc(O)cc(O)c5C(=O)[C@@H]4O)ccc3OC2CO)ccc1O (stereo not given in full) [SILIBININ]
MNTC at 48 h [1]: 6.25 µg/mL
inhibition at 6.25 µg/mL [3]: 28.2%
inhibition at 3.13 µg/mL [4]: 33.4%
inhibition at 1.56 µg/mL [5]: 10.1%
